Compound activity deposited in PubChem BioAssay by Broad Institute.
The list is not random: actives were taken first. Their share in the collection is about 1.5%.
ERp5 inh: inhibitors of ERp5-driven insulin aggregation, primary screen, biochemical, turbidity, absorbance 650 nm, single point; 90 min; inhibition, % at 9.99 µM; 0.05% of 350,000 active; AID 651711, 2012;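 active means mean replicate inhibition above about 25%, with every replicate also reaching it, limit read from the data, passing the limit was not always enough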
Target sequence (Q15084 whole entry, looked up): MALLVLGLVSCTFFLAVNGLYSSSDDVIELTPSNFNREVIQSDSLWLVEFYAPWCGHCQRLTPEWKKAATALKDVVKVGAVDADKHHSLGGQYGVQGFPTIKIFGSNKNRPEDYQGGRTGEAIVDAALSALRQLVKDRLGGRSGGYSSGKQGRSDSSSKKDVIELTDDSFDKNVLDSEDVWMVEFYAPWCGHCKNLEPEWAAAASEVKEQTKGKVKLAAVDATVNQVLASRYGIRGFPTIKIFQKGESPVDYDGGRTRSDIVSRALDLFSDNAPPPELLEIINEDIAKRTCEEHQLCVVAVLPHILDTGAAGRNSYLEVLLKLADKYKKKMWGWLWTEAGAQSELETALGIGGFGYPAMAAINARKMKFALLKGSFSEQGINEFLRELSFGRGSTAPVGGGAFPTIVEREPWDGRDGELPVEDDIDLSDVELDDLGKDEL
SIRT5 inh: SIRT5 desuccinylase inhibitors, primary screen, biochemical, fluorescence imaging, single point, set 5; NAD-dependent protein deacylase sirtuin-5, mitochondrial (Homo sapiens), Q9NXA8; Purified SirT5, succinyl-peptide AMC, trypsin-coupled fluorescence; inhibition, % at 15 µM; 1.1% of 330,000 active; AID 652115, 2013; in the data active means inhibition above about 15%
S100A4 inh HTS: inhibitors of S100A4-myosin IIA peptide binding, primary screen, biochemical, fluorescence polarization, TAMRA-MyoIIA peptide; Protein S100-A4 (Homo sapiens), P26447; inhibition, % at 10.7 µM; 0.14% of 360,000 active;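 active means mean inhibition of at least 70% across replicates, with every replicate also reaching that level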
Target sequence (P26447 whole entry, looked up): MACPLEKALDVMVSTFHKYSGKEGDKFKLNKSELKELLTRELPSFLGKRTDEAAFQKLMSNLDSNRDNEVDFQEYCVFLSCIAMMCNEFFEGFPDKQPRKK
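incubation = readout 5 min after mixing, signal stable up to 60 min | system = S100A4 monomer protein | buffer or medium = HEPES pH 7.2 with CaCl2, KCl, NaCl, DTT, Triton | benchmarks = neutral control DMSO, positive control TFP | also added = fluorescent myosin IIA peptide, 5 nM | compound dosing = one concentration per compound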
GSIS activator: GLuc luminescence reporter in INS-1E cells, primary screen for activators of glucose-dependent secretion of insulin; INS-1E GLuc reporter insulin secretion, 2-3 h; activation, % at 16.6 µM; 0.61% of 370,000 active; AID 743287, 2014;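 active means lowest replicate activation of at least 40%, so every replicate reaches that level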;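 further: 0% = median of neutral control wells and 100% = median of IBMX positive control wells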
PDI turbidity: inhibitors of human PDI, primary screen, biochemical, turbidity, single point, plate reader; Protein disulfide-isomerase (Homo sapiens), P07237; inhibition, % at 10 µM; 0.052% of 350,000 active; PDI insulin aggregation turbidity, A650, 90 min;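 active means mean inhibition across replicates of 30% or more, whatever share of single replicates reach that level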
An asterisk follows results filed as active; nt = no result given.

SMILES | ERp5 inh | SIRT5 inh | S100A4 inh HTS | GSIS activator | PDI turbidity
COc1ccc(CCNC(=O)CCn2c(=O)c3cccn3c3cccnc32)cc1OC | 2 | -7 | -9 | 65* | 13
Cc1ccc(-c2ccc3c(c2)O[C@@H](CN(C)Cc2ccccc2)[C@@H](C)CN([C@H](C)CO)S3(=O)=O)cc1 | -5 | -3 | 4 | -11 | nt
OC1(C#Cc2c(-c3ccsc3)sc3ccccc23)CCCCC1 | 3 | nt | -23 | 88* | nt
COc1cccc(N/N=C(\C#N)S(=O)(=O)C(C)(C)C)c1 | -6 | 18* | -5 | -15 | -22
CO[C@@H]1CN(C)C(=O)c2ccc(NC(=O)c3cccc(Oc4ccccc4)c3)cc2OC[C@@H](C)NC[C@H]1C | 9 | 2 | -3 | -11 | nt
Cc1ccc(NC(=O)CC2S/C(=N/N=C/c3c[nH]c4ccccc34)NC2=O)cc1 (stereo not drawn) | nt | nt | nt | 60* | 13
CNC[C@H]1OCCCC[C@@H](C)Oc2ccc(NC(=O)C3CCCCC3)cc2C(=O)N([C@@H](C)CO)C[C@@H]1C | -5 | 5 | 97* | 15 | nt
COc1ccc(C2=NOC(C(=O)Nc3cccnc3)C2)cc1OC (stereo not drawn) | 0 | 6 | 7 | 75* | 2
CCOC(=O)C1(CCOc2ccccc2)CCN(Cc2ccc(O)c(OC)c2)CC1 | 2 | nt | -4 | -14 | 1
COCC#Cc1cnc2c(c1)C(=O)N([C@@H](C)CO)C[C@H](C)[C@@H](CN(C)C(=O)Nc1ccccc1F)O2 | -1 | -5 | 2 | 3 | nt
C=C(C)C1Cc2c(C)nn(-c3cccc4cccnc34)c2C1 (stereo not drawn) | -7 | -2 | 2 | 51* | -1
CCCCn1c(O)c(/C=C2\C=NN=C2c2ccccc2)sc1=S | nt | nt | nt | 119* | -7
COCC(=O)N1C[C@@H]2[C@H](c3ccccc31)[C@H](CO)N2Cc1cc(F)ccc1F | -3 | 20* | -12 | 12 | nt
O=C(C[C@@H]1CC[C@H]2[C@@H](COC[C@H](O)CN2C(=O)Nc2ccc(Cl)c(Cl)c2)O1)NCc1ccc(F)cc1 | 0 | -1 | -4 | -9 | nt
COC(=O)C1=C(C)N(Cc2ccc(C(F)(F)F)cc2)C(=NCc2ccccc2)NC1c1ccc(Cl)cc1 (stereo not drawn) | 1 | nt | -2 | 726* | nt
CCc1ccc(S(=O)(=O)c2ccc(-n3nc(C)cc3N)cc2)cc1 | 3 | 112* | 11 | 11 | -4
CC1CN(S(=O)(=O)c2ccc(Cl)c(C(F)(F)F)c2)CC(C)O1 (stereo not drawn) | -10 | 15* | 5 | 15 | -16
CCNC(=O)C1(C)CCCN1Cc1cccc(C(F)(F)F)c1 (stereo not drawn) | 1 | nt | -2 | 44* | -1
COc1ccc(C(NC(=O)C2CCN(CCc3ccccc3)CC2)c2ccccn2)cc1 (stereo not drawn) | 11 | 15* | -7 | 7 | -1
O=C(Nc1cccc(Cl)c1)N1C[C@@H]2[C@H](c3ccccc31)[C@@H](CO)N2C(=O)C1CCCC1 | 1 | 1 | -10 | 1 | nt
COc1ccc(S(=O)(=O)Nc2ccc3c(c2)C(=O)N([C@@H](C)CO)C[C@@H](C)[C@@H](CN(C)C(=O)Nc2ccc4c(c2)OCO4)OCCCC[C@H](C)O3)cc1 | 3 | 3 | 4 | -42 | nt
O=C(C[C@H]1C[C@H]2c3cc(NC(=O)c4cccnc4)ccc3O[C@H]2[C@@H](CO)O1)NCc1cccnc1 | -10 | 2 | -7 | 3 | nt
COc1ccc(C2Oc3ccccc3N2C(C)=O)cc1 (stereo not drawn) | nt | nt | nt | nt | -9
C/C=C/c1ccc([C@@H]2[C@@H](CO)N(C(=O)CN3CCOCC3)[C@H]2C#N)cc1 | -4 | -3 | -20 | 1 | nt
O=C(NNc1ccccc1)C(CCO)C(=O)NNc1ccccc1 | -1 | 112* | -2 | -2 | 16
SMILES | ERp5 inh | SIRT5 inh | S100A4 inh HTS | GSIS activator | PDI turbidity
O=C(C[C@@H]1C[C@H]2c3cc(NC(=O)c4ccc5c(c4)OCO5)ccc3O[C@H]2[C@H](CO)O1)NCc1ccc(Oc2ccccc2)cc1 | -3 | 22* | 2 | -10 | nt
C[C@@H]1CN([C@@H](C)CO)C(=O)c2cccc(NC(=O)Nc3ccc(C(F)(F)F)cc3)c2O[C@H]1CN(C)C(=O)Nc1ccccc1 | -2 | 3 | -3 | -15 | nt
CCCNC(=O)N1CC(=O)N2[C@H](CO)[C@@H](c3ccc(-c4ccc(F)cc4)cc3)[C@@H]2C1 | -1 | 26* | -3 | -18 | nt
CC(C)Cn1c(SCC(=O)Nc2ccc3[nH]c(=O)[nH]c3c2)nc2ccccc2c1=O | 11 | -3 | -5 | 45* | -6
CC(C)C#Cc1cnc2c(c1)C(=O)N([C@H](C)CO)C[C@@H](C)[C@H](CN(C)Cc1cccc(F)c1)O2 | 0 | 5 | -19 | -9 | nt
C/C=C/c1ccc([C@H]2[C@H](CO)N[C@H]2CN(CC(C)C)C(=O)c2ccccn2)cc1 | 0 | -2 | -11 | 3 | nt
Cn1cnc(CCNC(=O)C[C@@H]2CC[C@@H]3[C@H](COC[C@H](O)CN3C(=O)C3CCCC3)O2)c1 | 0 | 24* | -34 | 8 | nt
CCCCc1c(Cc2ccccc2)ncn1CCc1ccccc1OC | 1 | 1 | 34 | 174* | nt
CCC(=O)N1C[C@H]2[C@@H](c3ccccc31)[C@@H](CO)N2CC1CCCC1 | -1 | 16* | 3 | 16 | nt
Cc1nc(CN2CCN(S(=O)(=O)c3c(Cl)cc(Br)cc3Cl)CC2)cs1 | 12 | -1 | -4 | 68* | 1
CNC[C@@H]1Oc2c(NS(=O)(=O)c3ccc(OC)cc3)cccc2C(=O)N([C@H](C)CO)C[C@H]1C | 2 | 4 | -7 | 1 | nt
CCn1c(Cl)c(C=O)s/c1=N\S(=O)(=O)c1ccccc1 | 4 | -1 | -27 | 58* | -3
CC(C)CCN1C(=O)CSCC1(C)C(=O)NC(C)C (stereo not drawn) | 0 | -1 | -2 | 43* | nt
O=C(COC(=O)Cc1c(Cl)cccc1Cl)Nc1ccc2[nH]c(=O)[nH]c2c1 | 19 | 10 | -2 | 14 | -3
Cn1c(SCc2ccc(C#N)cc2)nnc1-c1cccc(Cl)c1 | nt | nt | nt | nt | 0
C/C=C/c1ccc2c(c1)O[C@H](CN(C)S(=O)(=O)c1ccc(C)cc1)[C@H](C)CN([C@H](C)CO)S2(=O)=O | 1 | 0 | -6 | -14 | nt
CCCCC[C@@H](C)N1C[C@H](COCc2ccccc2)Oc2cc(N3CCC[C@@H]3CO)ccc2S1(=O)=O | 0 | 27* | -10 | -7 | nt
CO[C@@H]1CN(C)C(=O)c2cc(NC(=O)C3CCOCC3)ccc2OC[C@H](C)N(C(=O)c2ccccc2)C[C@H]1C | nt | nt | nt | -6 | nt
Cn1c(SCc2nc(-c3ccc(Cl)cc3)no2)nnc1-c1cccs1 | -1 | 33* | -1 | -1 | -14
COc1ccc(C(=O)NCC(=O)N/N=C/c2c(C)[nH]c3ccccc23)cc1 | 5 | -2 | 9 | 13 | -1
